Laboratory results reported in ChEMBL document CHEMBL1811884, “Bioactive neo-clerodane diterpenoids from the whole plants of Ajuga ciliata Bunge” (J Nat Prod, 2011).
The source made the active and inactive calls. The calls are words filed in the database; no cut-off is given here.

How the values were obtained:
SH-SY5Y [1] = test: Neuroprotective activity against MPP+-induced neuronal cell death in human SH-SY5Y cells assessed as cell viability at 3 uM pretreated for 2 hrs before MPP+ administration measured after 4 hrs by MTT assay; format: functional
How it was run: (§1)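 SH-SY5Y cells grown at 37 °C in DMEM with 10% heat-inactivated FBS and penicillin/streptomycin, detached with 1 mM EGTA in PBS for 15 min, seeded at 1 × 10^4 cells/well and incubated 24 h. Cells were pretreated 2 h with compound at 3, 10 or 30 μM, then exposed to MPP+ medium. MTT was added to 0.5 mg/mL final, incubated 4 h, and formazan read at 550 nm. Guanosine served as positive control. Triplicates, mean ± SEM, ANOVA with Student–Newman–Keuls test.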

SH-SY5Y [2] = test: Neuroprotective activity against MPP+-induced neuronal cell death in human SH-SY5Y cells assessed as cell viability at 10 uM pretreated for 2 hrs before MPP+ administration measured after 4 hrs by MTT assay; format: functional; how it was run: as §1
SH-SY5Y [3] = test: Neuroprotective activity against MPP+-induced neuronal cell death in human SH-SY5Y cells assessed as cell viability at 30 uM pretreated for 2 hrs before MPP+ administration measured after 4 hrs by MTT assay; format: functional; how it was run: as §1
SH-SY5Y [4] = test: Cytotoxicity in human SH-SY5Y cells at 3 to 30 uM by MTT assay; format: cell-based
How it was run: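 SH-SY5Y human dopaminergic neuroblastoma cells grown at 37 °C, 5% CO2, in DMEM with 10% inactivated FBS and penicillin/streptomycin. Cells detached with 1 mM EGTA in PBS for 15 min, seeded at 1 × 10^4 cells/well, and incubated 24 h. Compounds given at 3, 10 and 30 μM. MTT added to 0.5 mg/mL final for 4 h at 37 °C; formazan read at 550 nm. Run in triplicate.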

SMILES	Activity (SH-SY5Y [1])	Activity (SH-SY5Y [2])	Activity (SH-SY5Y [3])	Activity (SH-SY5Y [4])
CC(=O)OC[C@@]12[C@@H](OC(C)=O)C[C@@H](C)[C@](C)(C[C@H](OC(C)=O)C3=CC(=O)OC3)[C@H]1[C@H](OC(C)=O)CC[C@]21CO1	inactive	inactive	inactive	
CC(=O)OC[C@]12[C@@H](OC(C)=O)C[C@@H](C)[C@]3(C)C[C@H](C4=CC(=O)OC4)O[C@H](CC[C@]1(O)CO)[C@H]32 [AJUGACILIATIN G]	69.1%	73.6%	81.5%	
C/C=C(\C)C(=O)OC[C@@]12[C@@H](OC(C)=O)C[C@@H](C)[C@](C)(CCC3=CC(=O)OC3)[C@H]1CCC[C@]21CO1	inactive	inactive	inactive	
CC[C@H](C)C(=O)O[C@@H]1CC[C@](O)(CCl)[C@]2(COC(C)=O)[C@@H](OC(C)=O)C[C@@H](C)[C@](C)(C[C@H](OC(C)=O)C3=CC(=O)OC3)[C@@H]12	inactive	inactive	inactive	
CC(=O)OC[C@@]12[C@@H](OC(C)=O)C[C@@H](C)[C@](C)(C[C@H](O)C3=CC(=O)OC3)[C@H]1CCC[C@]21CO1	inactive	inactive	inactive	
CC[C@H](C)C(=O)O[C@@H](C[C@@]1(C)[C@H](C)C[C@H](OC(C)=O)[C@]2(COC(C)=O)[C@@H]1[C@H](OC(C)=O)CC[C@]2(O)CCl)C1=CC(=O)OC1 [AJUGACILIATIN B]	67.4%	80.4%	88.2%	
CC[C@H](C)C(=O)O[C@@H]1CC[C@]2(CO2)[C@]2(COC(C)=O)[C@@H](OC(C)=O)C[C@@H](C)[C@](C)(C[C@H](O)C3=CC(=O)OC3)[C@@H]12	inactive	inactive	inactive	
C/C=C(\C)C(=O)O[C@@H](C[C@@]1(C)[C@H](C)C[C@H](OC(C)=O)[C@]2(COC(C)=O)[C@@H]1[C@H](OC(=O)[C@@H](C)CC)CC[C@]21CO1)C1=CC(=O)OC1 [AJUGAMARIN H1]	67.3%	70.4%	87.5%	
C/C=C(\C)C(=O)OC[C@@]12[C@H](CCC[C@]1(O)CO)[C@@](C)(CCC1=CC(=O)OC1)[C@H](C)C[C@@H]2O	inactive	inactive	inactive	
C/C=C(\C)C(=O)O[C@@H]1CC[C@](O)(CCl)[C@]2(COC(C)=O)[C@@H](OC(C)=O)C[C@@H](C)[C@](C)(C[C@H](O)C3=CC(=O)OC3)[C@@H]12 [AJUGAMARIN A1 CHLOROHYDRIN]	67.1%	69.2%	73.8%	
C/C=C(\C)C(=O)O[C@@H]1CC[C@](O)(CCl)[C@]2(COC(C)=O)[C@@H](OC(C)=O)C[C@@H](C)[C@](C)(C[C@H](OC(C)=O)C3=CC(=O)OC3)[C@@H]12 [AJUGAMARIN A2 CHLOROHYDRIN]	71%	79.7%	83.7%	
C/C=C(\C)C(=O)OC[C@@]12[C@@H](OC(C)=O)C[C@@H](C)[C@](C)(CCC3=CC(=O)OC3)[C@H]1CCC[C@]2(O)CCl	inactive	inactive	inactive	
CC[C@H](C)C(=O)O[C@@H](C[C@@]1(C)[C@H](C)C[C@H](OC(C)=O)[C@]2(COC(C)=O)[C@@H]1[C@H](OC(=O)[C@@H](C)CC)CC[C@]21CO1)C1=CC(=O)OC1 [AJUGATAKASIN B]	70.2%	76.5%	84.3%	
CC(=O)OC[C@@]12[C@@H](OC(C)=O)C[C@@H](C)[C@](C)(C[C@H](O)C3=CC(=O)OC3)[C@H]1[C@H](OC(C)=O)CC[C@]21CO1	inactive	inactive	inactive	
C/C=C(\C)C(=O)O[C@@H](C[C@@]1(C)[C@H](C)C[C@H](OC(C)=O)[C@]2(COC(C)=O)[C@@H]1[C@H](OC(C)=O)CC[C@]21CO1)C1=CC(=O)OC1 [AJUGANIPPONIN A]	65.4%	69.2%	76.6%	Non-toxic
C/C=C(\C)C(=O)OC[C@@]1(O)CCC[C@@H]2[C@@](C)(CCC3=CC(=O)OC3)[C@H](C)C[C@H](O)[C@]21CO	inactive	inactive	inactive	
C/C=C(\C)C(=O)O[C@@H]1CC[C@](O)(CCl)[C@]2(COC(C)=O)[C@@H](OC(C)=O)C[C@@H](C)[C@](C)(C[C@H](OC(=O)[C@@H](C)CC)C3=CC(=O)OC3)[C@@H]12	inactive	inactive	inactive	
C/C=C(\C)C(=O)O[C@@H]1CC[C@]2(CO2)[C@]2(COC(C)=O)[C@@H](OC(C)=O)C[C@@H](C)[C@](C)(C[C@H](O)C3=CC(=O)OC3)[C@@H]12 [AJUGAMARIN A1]	65.3%	73.4%	81.9%	
C/C=C(\C)C(=O)OC[C@@]12[C@H](CCC[C@]1(O)COC(C)=O)[C@@](C)(CCC1=CC(=O)OC1)[C@H](C)C[C@@H]2O	inactive	inactive	inactive	
C/C=C(\C)C(=O)O[C@@H](C[C@@]1(C)[C@H](C)C[C@H](OC(C)=O)[C@]2(COC(C)=O)[C@@H]1CCC[C@]21CO1)C1=CC(=O)OC1	inactive	inactive	inactive	
CC(=O)OC[C@]12[C@@H](OC(C)=O)C[C@@H](C)[C@]3(C)C[C@H](C4=CC(=O)OC4)O[C@H](CC[C@]14CO4)[C@H]32 [AJUGACILIATIN H]	65.2%	74.2%	78.2%	
CC(=O)OC[C@]12[C@@H](OC(C)=O)C[C@@H](C)[C@]3(C)C[C@H](C4=CC(=O)OC4)O[C@H](CC[C@]1(O)CCl)[C@H]32	inactive	inactive	inactive	
CC[C@H](C)C(=O)O[C@@H](C[C@@]1(C)[C@H](C)C[C@H](OC(C)=O)[C@]2(COC(C)=O)[C@@H]1[C@H](OC(=O)[C@@H](C)CC)CC[C@]2(O)CCl)C1=CC(=O)OC1	inactive	inactive	inactive	
C/C=C(\C)C(=O)O[C@@H](C[C@@]1(C)[C@H](C)C[C@H](OC(C)=O)[C@]2(COC(C)=O)[C@@H]1[C@H](OC(=O)/C(C)=C/C)CC[C@]2(O)CCl)C1=CC(=O)OC1	inactive	inactive	inactive	
C/C=C(\C)C(=O)O[C@@H](C[C@@]1(C)[C@H](C)C[C@H](OC(C)=O)[C@]2(COC(C)=O)[C@@H]1[C@H](OC(=O)/C(C)=C/C)CC[C@]21CO1)C1=CC(=O)OC1 [AJUGATAKASIN A]	66.3%	71.5%	78.2%	
Nc1nc2c(ncn2[C@@H]2O[C@H](CO)[C@@H](O)[C@H]2O)c(=O)[nH]1 [GUANOSINE]	70%	79.7%	90.1%	
C/C=C(\C)C(=O)[C@@H]1CC[C@]2(CO2)[C@]2(COC(C)=O)[C@@H](OC(C)=O)C[C@@H](C)[C@](C)(C[C@H](OC(=O)[C@@H](C)CC)C3=CC(=O)OC3)[C@@H]12	inactive	inactive	inactive	
C/C=C(\C)C(=O)O[C@@H]1CC[C@]2(CO2)[C@]2(COC(C)=O)[C@@H](OC(C)=O)C[C@@H](C)[C@](C)(C[C@H](OC(C)=O)C3=CC(=O)OC3)[C@@H]12	inactive	inactive	inactive	
